Measured values published in ChEMBL document CHEMBL4346672, “Antimicrobial and KPC/AmpC inhibitory activity of functionalized benzosiloxaboroles” (Eur J Med Chem, 2019).
Converted amounts (≈) assume the structure as drawn. The source made the active and inactive calls. No cut-off for these calls is given here.

Assays:
[1] = system: Escherichia coli; experiment: Antibacterial activity against Escherichia coli ATCC 25922 assessed as fold reduction of MIC in presence of efflux pump inhibitor PAbetaN incubated for 18 hrs by CLSI broth microdilution method; assay type: functional
In short: (§1)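 MICs determined with and without PAβN at 50 mg/L in Mueller-Hinton broth containing 1 mM MgSO₄. 2-fold serial dilutions per CLSI. Fold change taken from the paired MICs after 35 °C, 18 h.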

[2] = system: Saccharomyces cerevisiae; experiment: Antifungal activity against Saccharomyces cerevisiae ATCC 9763 assessed as decrease in fungal cell growth at 0.78 to 12.5 mg/L incubated for 24 hrs by CLSI broth dilution method; assay type: functional; settings: ATCC 9763, 24 h
In short: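 Yeast strain subcultured on Sabouraud dextrose agar for 24–48 h at 30 °C before testing. Compounds dissolved in DMSO.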

[3] = system: Acinetobacter baumannii; experiment: Antibacterial activity against Acinetobacter baumannii ATCC 19606 measured after 18 hrs by CLSI broth dilution method; assay type: functional; settings: ATCC 19606, 18 h
In short: (§2)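 Broth MIC in Mueller-Hinton II broth following CLSI, compounds dissolved in DMSO. Strains subcultured twice on tryptic soy agar before testing. Growth read after 35 °C, 18 h.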

[4] = system: Pseudomonas aeruginosa; experiment: Antibacterial activity against Pseudomonas aeruginosa ATCC 27853 assessed as fold reduction of MIC in presence of efflux pump inhibitor PAbetaN incubated for 18 hrs microdilution method; assay type: functional; in short: as §1
[5] = system: Enterobacter cloacae; experiment: Antibacterial activity against Enterobacter cloacae DSM 6234 assessed as diameter of zone inhibition measured after 18 hrs by CLSI disc diffusion method; assay type: functional
In short: (§3)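 Disc diffusion on Mueller-Hinton II agar. Compounds dissolved in DMSO. Strains stored at -80 °C and subcultured twice on tryptic soy agar before testing. Inhibition zones read after 35 °C, 18 h.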

[6] = system: Bordetella bronchiseptica; experiment: Antibacterial activity against Bordetella bronchiseptica ATCC 4617 measured after 18 hrs by CLSI broth dilution method; assay type: functional; settings: ATCC 4617, 18 h; in short: as §2
[7] = system: Escherichia coli; experiment: Antibacterial activity against Escherichia coli ATCC 25922 assessed as diameter of zone inhibition measured after 18 hrs by CLSI disc diffusion method; assay type: functional; in short: as §3
[8] = Dissociation constant, pKa1 of compound in 0.1 M NaOH by potentiometric analysis; assay type: physicochemical
[9] = system: Klebsiella pneumoniae; experiment: Antibacterial activity against Klebsiella pneumoniae ATCC 13883 measured after 18 hrs by CLSI broth dilution method; assay type: functional; settings: ATCC 13883, 18 h; in short: as §2
[10] = system: Saccharomyces cerevisiae; experiment: Antifungal activity against Saccharomyces cerevisiae ATCC 9763 diameter of zone inhibition incubated for 24 hrs by CLSI disc diffusion method; assay type: functional
In short: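 Disc-diffusion run on Mueller-Hinton II agar with 2% glucose and 0.5 mg/L methylene blue, using compounds in DMSO. Yeast was precultured on Sabouraud dextrose agar (24–48 h, 30 °C). Zones read after 24 h at 35 °C.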

[11] = system: Serratia marcescens; settings: ATCC 13880
[12] = system: Pichia kudriavzevii; experiment: Antifungal activity against Candida krusei ATCC 6258 assessed as diameter of zone inhibition incubated for 24 hrs by CLSI disc diffusion method; assay type: functional
In short: (§4)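 Yeast disc diffusion on Mueller-Hinton agar supplemented with 2% glucose and 0.5 mg/L methylene blue. Compounds in DMSO. Yeasts subcultured on Sabouraud dextrose agar before testing. Zones read after 35 °C, 24 h.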

[13] = system: Candida albicans; experiment: Antifungal activity against Candida albicans ATCC 90028 assessed as decrease in fungal cell growth at 0.78 to 12.5 mg/L incubated for 24 hrs by CLSI broth dilution method; assay type: functional; settings: ATCC 90028, 24 h
In short: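 Yeast broth dilution in RPMI 1640 with 2% glucose, compounds in DMSO. Yeasts pre-grown on Sabouraud dextrose agar. Growth read after 35 °C, 24 h.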

[14] = system: Candida parapsilosis; experiment: Antifungal activity against Candida parapsilosis ATCC 22019 assessed as diameter of zone inhibition incubated for 24 hrs by CLSI disc diffusion method; assay type: functional; in short: as §4
[15] = system: Burkholderia cepacia; experiment: Antibacterial activity against Burkholderia cepacia ATCC 25416 measured after 18 hrs by CLSI broth dilution method; assay type: functional; settings: ATCC 25416, 18 h; in short: as §2
[16] = system: Stenotrophomonas maltophilia; experiment: Antibacterial activity against Stenotrophomonas maltophilia ATCC 13637 measured after 18 hrs by CLSI broth dilution method; assay type: functional; settings: ATCC 13637, 18 h; in short: as §2
[17] = system: Staphylococcus epidermidis; experiment: Bactericidal activity against Staphylococcus epidermidis ATCC 12228 measured after 18 hrs by CLSI broth dilution method; assay type: functional; settings: ATCC 12228, 18 h
In short: (§5)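 Strains stored at -80 °C and subcultured twice on tryptic soy agar before testing. Compounds dissolved in DMSO. […] MBC then determined per CLSI recommendations.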

[18] = system: Staphylococcus aureus; experiment: Bactericidal activity against Staphylococcus aureus ATCC 6538P measured after 18 hrs by CLSI broth dilution method; assay type: functional; in short: as §5

SMILES | fold change (FC) [1] | MIC [2] | MIC [3] | fold change (FC) [4] | diameter of the inhibition zone (DIZ) [5] | MIC [6] | diameter of the inhibition zone (DIZ) [7] | pKa [8] | MIC [9] | diameter of the inhibition zone (DIZ) [10] | DIZ [11] | diameter of the inhibition zone (DIZ) [12] | MIC [13] | diameter of the inhibition zone (DIZ) [14] | MIC [15] | MIC [16] | MBC [17] | MBC [18]
C[Si]1(C)OB(O)c2cc(F)c(F)cc21 | 32 | 3.12 µg/mL (≈ 14.6 µM) | > 400 µg/mL | 8 | inactive | 400 µg/mL (≈ 1870 µM) | inactive | 6.8 | > 400 µg/mL | 57 mm | inactive | 17 mm | 50 µg/mL (≈ 234 µM) | 18 mm | > 400 µg/mL | 400 µg/mL (≈ 1870 µM) | – | –
C[Si]1(C)OB(O)c2cccc(F)c21 | 32 | 6.25 µg/mL (≈ 31.9 µM) | 200 µg/mL (≈ 1020 µM) | 16 | inactive | 200 µg/mL (≈ 1020 µM) | 17 mm | 7.2 | > 400 µg/mL | 45 mm | inactive | 18 mm | 50 µg/mL (≈ 255 µM) | 20 mm | > 400 µg/mL | 200 µg/mL (≈ 1020 µM) | – | –
C[Si]1(C)OB(O)c2cc(C=O)cc(F)c21 | 16 | 200 µg/mL (≈ 893 µM) | > 400 µg/mL | 4 | inactive | > 400 µg/mL | inactive | 5.6 | > 400 µg/mL | inactive | inactive | inactive | 400 µg/mL (≈ 1790 µM) | inactive | > 400 µg/mL | > 400 µg/mL | 200 µg/mL (≈ 893 µM) | 100 µg/mL (≈ 446 µM)
C[Si]1(C)OB(O)c2c(C=O)cc(F)c(F)c21 | 64 | 100 µg/mL (≈ 413 µM) | 400 µg/mL (≈ 1650 µM) | 4 | inactive | 400 µg/mL (≈ 1650 µM) | inactive | 5.2 | > 400 µg/mL | 13 mm | inactive | inactive | 400 µg/mL (≈ 1650 µM) | inactive | > 400 µg/mL | 400 µg/mL (≈ 1650 µM) | 400 µg/mL (≈ 1650 µM) | 100 µg/mL (≈ 413 µM)
C[Si]1(C)OB(O)c2ccccc21 | 4 | 3.12 µg/mL (≈ 17.5 µM) | > 200 µg/mL | 8 | inactive | > 200 µg/mL | inactive | 7.9 | > 200 µg/mL | 36 mm | inactive | inactive | 100 µg/mL (≈ 562 µM) | 11 mm | 200 µg/mL (≈ 1120 µM) | > 200 µg/mL | – | –
C[Si]1(C)OB(O)c2ccc(Cl)cc21 | 64 | 6.25 µg/mL (≈ 29.4 µM) | 400 µg/mL (≈ 1880 µM) | 32 | inactive | 400 µg/mL (≈ 1880 µM) | inactive | 7.3 | 400 µg/mL (≈ 1880 µM) | 47 mm | inactive | 26 mm | 12.5 µg/mL (≈ 58.8 µM) | 18 mm | > 400 µg/mL | 100 µg/mL (≈ 471 µM) | 50 µg/mL (≈ 235 µM) | 400 µg/mL (≈ 1880 µM)
C[Si]1(C)OB(O)c2ccc(C=O)c(F)c21 | 16 | > 400 µg/mL | > 400 µg/mL | 4 | inactive | > 400 µg/mL | inactive | 5.4 | > 400 µg/mL | inactive | inactive | inactive | 400 µg/mL (≈ 1790 µM) | inactive | > 400 µg/mL | > 400 µg/mL | 100 µg/mL (≈ 446 µM) | 100 µg/mL (≈ 446 µM)
C[Si]1(C)OB(O)c2cccc(B(O)O)c21 | 4 | 50 µg/mL (≈ 225 µM) | 400 µg/mL (≈ 1800 µM) | 4 | inactive | > 400 µg/mL | inactive | 7.4 | > 400 µg/mL | inactive | inactive | inactive | > 400 µg/mL | inactive | > 400 µg/mL | > 400 µg/mL | – | –
C[Si]1(C)OB(O)c2cc(F)c(C=O)c(F)c21 | 4 | 50 µg/mL (≈ 207 µM) | > 400 µg/mL | 8 | inactive | > 400 µg/mL | inactive | 4.9 | > 400 µg/mL | inactive | inactive | inactive | > 400 µg/mL | inactive | > 400 µg/mL | > 400 µg/mL | – | –
C[Si]1(C)OB(O)c2ccc(F)cc21 | 16 | 1.56 µg/mL (≈ 7.97 µM) | 200 µg/mL (≈ 1020 µM) | 16 | inactive | > 400 µg/mL | inactive | 7.3 | > 400 µg/mL | 46 mm | inactive | 11 mm | 25 µg/mL (≈ 128 µM) | 11 mm | > 400 µg/mL | 200 µg/mL (≈ 1020 µM) | – | 400 µg/mL (≈ 2040 µM)
C[Si]1(C)OB(O)c2cc(F)c(CO)c(F)c21 | 4 | 400 µg/mL (≈ 1640 µM) | 400 µg/mL (≈ 1640 µM) | 4 | inactive | > 400 µg/mL | inactive | 5.8 | > 400 µg/mL | inactive | inactive | inactive | > 400 µg/mL | inactive | > 400 µg/mL | 200 µg/mL (≈ 819 µM) | – | –
